Results as given in PMC3100183 (Biochemistry, 2011).
Where two headings read alike, the source gives them in different places.

Tests used:
[1] = system: EET binding site/receptor on U937 cell membranes; details: cited from earlier work
[2] = system: bovine coronary arteries; details: cited from earlier work
[3] = system: 47 KDa protein in U937 cell membranes; type: binding; details: for Ki: read-out: Ki (95% Confidence Intervals), inhibition of 20-125I-14,15-EE8ZE-APSA photolabeling, U937 membranes, one-site competitive binding model
[4] = system: 79 orphan GPCRs overexpressed in HEK293T cells; experiment: Photolabeling of GPCRs overexpressed in HEK293T cells; type: binding; details: 1 nM photoprobe; 79 GPCRs of Table 2
Summary of the method: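 HEK293T transiently transfected in 96-well format with N-terminal FLAG-tagged GPCRs (pMEX vector); expression confirmed by anti-FLAG flow cytometry. Lysed 30 min on ice (Tris pH 7.4, NaCl, NP-40, deoxycholate, protease inhibitors), sonicated. Lysates with 1 nM 125I photoprobe at 4°C, UV 15 min, SDS-PAGE, autoradiography. Vector-transfected HEK293T as blank; lysate from an equal number of U937 cells as positive control.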

[5] = system: bovine coronary arteries; details: for EC50: read-out: EC50, relaxation of bovine coronary artery rings, rings pre-constricted with U46619 (20 nM)
Summary of the method: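 Left anterior descending bovine coronary artery rings, preconstricted with U46619 (20 nM). Relaxation expressed as %, with basal tension taken as 100% relaxation. Mean ± SEM, n=6–7.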

[6] = U937 cell (mixed) membranes, 1 nM photoprobe

## CCCC(C(=O)OCCN(CC)CC)(c1ccccc1)c1ccccc1 [proadifen]
[1]
  Effect on 20-125I-14,15-EE5ZE binding, in words: did not alter
[2]
  Effect on 14,15-EET-induced relaxations of bovine coronary arteries, in words: did not alter

## Nc1ccc(S(=O)(=O)Nc2ccnn2-c2ccccc2)cc1 [sulfaphenazole]
[1]
  Effect on 20-125I-14,15-EE5ZE binding, in words: did not alter

## C#CCOc1ccccc1CCCCCC(=O)NS(C)(=O)=O [MS-PPOH]
[1]; read-out: Ki, inhibition of 20-125I-14,15-EE5ZE binding
  Ki: 1.56 µM
[3]; [6]
  Inhibition of photolabeling of the 47 KDa protein, in words: partially inhibited
[2]
  Effect on 14,15-EET-induced relaxations of bovine coronary arteries, in words: blocked

## CC(=O)N1CCN(c2ccc(OCC3COC(Cn4ccnc4)(c4ccc(Cl)cc4Cl)O3)cc2)CC1 (stereo not drawn) [ketoconazole]
[1]; 50 μM
  Inhibition of 20-125I-14,15-EE5ZE binding: 50%
[3]; [6]
  Inhibition of photolabeling of the 47 KDa protein, in words: partially inhibited

## C=CCN1CC[C@]23c4c5ccc(O)c4O[C@H]2C(=O)CC[C@@]3(O)[C@H]1C5 [naloxone]
[3]; [6]
  Inhibition of photolabeling of the 47 KDa protein, in words: not inhibited

## CCCCCC=CCC=CCC(O)C(O)CC=CCCCC(=O)O (stereo not drawn) [8,9-DHET, 8,9-dihydroxyeicosatrienoic acid]
[1]
  Effect on 20-125I-14,15-EE5ZE binding, in words: not to displace
[3]; [6]
  Inhibition of photolabeling of the 47 KDa protein, in words: not inhibited

## [N-]=[N+]=Nc1cccc(S(=O)(=O)NC(=O)CCCCCC/C=C\CCCCC2OC2CCCCC[125I])c1 (stereo not drawn) [20-^125I-14,15-EE8ZE-APSA]
[4]
  Photolabeling of lysates of GPCR expressing HEK293T cells, in words: No radiolabeled bands

## CCCCCC1OC1CC=CCC=CCC=CCCCC(=O)O (stereo not drawn) [14,15-EET, 14,15-epoxyeicosatrienoic acid]
[3]; [6]
  Inhibition of photolabeling of the 47 KDa protein, in words: inhibited
[3]; U937 plasma membranes
  Inhibition of photolabeling of the 47 KDa protein, in words: inhibited
[3]
  Ki: 0.00828 µM
[5]
  EC50: ~2 µM

## CCCCC/C=C\C/C=C\C/C=C\C=C\C(=O)CCCC(=O)O [5-oxo-eicosatetraenoic acid]
[3]; [6]
  Inhibition of photolabeling of the 47 KDa protein, in words: not inhibited

## CCCCC/C=C\C/C=C\CC1OC1C/C=C\CCCC(=O)O (stereo not drawn) [8,9-EET]
[3]
  Ki: 0.444 µM

## CCCCCC1OC1CCCCCCC/C=C\CCCC(=O)O (stereo not drawn) [14,15-EE5ZE, 14,15-cis-epoxy-eicosa-5(Z)-enoic acid]
[3]
  Ki: 1.1 µM

## [N-]=[N+]=Nc1cccc(S(=O)(=O)NC(=O)CCCCCC/C=C\CCCCC2OC2CCCCCI)c1 (stereo not drawn) [20-I-14,15-EE8ZE-APSA, 20-iodo-14,15-epoxyeicosa-8Z-enoyl-3-azidophenylsulfonamide]
[5]; compared with 14,15-EET
  ED50 for relaxation of preconstricted bovine coronary arteries, in words: comparable to 14,15-EET
[5]
  EC50: ~2 µM

## Clc1ccc(COC(Cn2ccnc2)c2ccc(Cl)cc2Cl)c(Cl)c1 (stereo not drawn) [miconazole]
[3]; [6]
  Inhibition of photolabeling of the 47 KDa protein, in words: inhibited
[3]; U937 cell (mixed) membranes, 1 nM photoprobe, listed as Miconazole
  Inhibition of photolabeling of the 47 KDa protein, in words: completely blocked
[2]
  Effect on 14,15-EET-induced relaxations of bovine coronary arteries, in words: blocked

## CCCCC[C@H](O)/C=C/[C@@H]1[C@@H](C/C=C\CCCC(=O)O)[C@H]2CO[C@@H]1C2 [U46619, 9-11-dideoxy-11α,9a-epoxymethano-prostaglandin F2α]
[3]; [6]
  Inhibition of photolabeling of the 47 KDa protein, in words: not inhibited

## CCCCCC1SC1C/C=C\C/C=C\C/C=C\CCCC(=O)O (stereo not drawn) [14,15-Thiirane]
[3]; [6]
  Inhibition of photolabeling of the 47 KDa protein, in words: did not alter
[3]; U937 cell (mixed) membranes, 1 nM photoprobe, listed as thiirane analog of 14,15-EET
  Inhibition of photolabeling of the 47 KDa protein, in words: not inhibited
[3]
  Ki: > 10 µM

## CCCCC/C=C\C[C@H]1O[C@H]1C/C=C\C/C=C\CCCC(=O)O [11,12-EET]
[3]; [6]
  Inhibition of photolabeling of the 47 KDa protein, in words: inhibited
[3]
  Ki: 0.0112 µM
